Assay outcomes deposited in PubChem by Johns Hopkins Ion Channel Center.
Only some compounds are listed: those with a hit (about 3.7% of all), similar ones and a draw of the others.
KCNK3 block – human KCNK3 channel inhibition, primary screen; CHO-KCNK3 thallium flux, FluxOR fluorescence; hits give low values; B-score at 10 µM; 340,000 compounds, 0.84% hits; AID 602410;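 active means B-score under library mean minus 4 SD, starting fluorescence ratio at most library mean plus 5 SD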;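 further: more negative B-score means stronger inhibition of thallium flux through KCNK3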
KCNK9 inh – inhibitors of human KCNK9 two-pore domain potassium channel | B-score at 10 µM | 310,000 compounds, 1.2% hits | HEK293 KCNK9, FluxOR thallium flux fluorescence; hits give low values | Q9NPC2 | AID 488922;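 active means ratio B-score over 3 SD below the library mean, with starting fluorescence within 5 SD of its mean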;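 further: negative B-score means less thallium flux so channel inhibition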
Kir21 inh – Kir2.1 (mouse) channel inhibition; HEK293-Kir2.1, FluxOR thallium flux fluorescence; hits give low values; AID 1672; 310,000 compounds, 0.85% hits; B-score at 10 µM; P35561;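 active means fluorescence ratio B-score at or below minus 3 SD of library scores, with starting-brightness B-score within 2 SD, cut at about -4.2 in these data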;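 further: channel flux triggered by added potassium and thallium sulfate stimulus; B-score of peak minus minimum fluorescence over baseline after thallium stimulus; more negative B-score means stronger Kir2.1 block with less thallium influx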
KCNQ1 block – blocks the human KCNQ1 potassium channel | P51787 | CHO-K1 KCNQ1, FluxOR thallium flux fluorescence; hits give high values | B-score at 10 µM | 310,000 compounds, 1.3% hits | AID 2642;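 active means compounds whose thallium flux B-score, printed positive for inhibition, exceeds three library SD while starting fluorescence stays within three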;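 further: channel opened by potassium depolarization with thallium stimulus after 20 min compound exposure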
KCNQ1 pot – human KCNQ1 channel potentiation or activation; CHO-K1 KCNQ1, thallium flux FluxOR fluorescence; hits give high values; 310,000 compounds, 0.35% hits; B-score at 10 µM; P51787;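 active means fluorescence ratio B-score, a plate-corrected score, at least three library SD, with initial intensity B-score within 5 SD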
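assay system = CHO-K1 cells stably expressing KCNQ1 | medium = assay buffer, equal DMSO in all wells | timing = 37 °C overnight plating, 90-min dark dye load, 20-min compound pretreatment | measured by = kinetic FluxOR thallium fluorescence, 10-s 1-Hz baseline, 110-s post-stimulus read | measure = fluorescence change relative to baseline, converted to B score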
hERG rescue – hERG (human) protection from proarrhythmic block. CHO-hERG, FluxOR thallium flux, dofetilide IC70 present. activation (rescue from dofetilide block), less the hit threshold, % at 10 µM. 310,000 compounds, 0.51% hits. AID 1511;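 active means activation above the mean of controls blocked by dofetilide plus 5 SD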;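 further: thallium influx through hERG after potassium depolarization seen as dye fluorescence rise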
KCNQ1 block val – reconfirmed blocker of the human KCNQ1 potassium channel; shares compounds with KCNQ1 block; KCNQ1 cell line, FluxOR thallium flux fluorescence; inhibition, % at 10 µM; 1,600 compounds, 93% hits;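 active means primary screen active, with duplicate mean exceeding buffer control mean plus 3 SD of buffer wells, cut at about 28% in these data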;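 further: 0% = buffer control ratio and 100% = XE991 inhibitor control ratio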
CHO KCNQ1 ctr – KCNQ1 inhibitor counter-screen hit in parental CHO cells; shares compounds with KCNQ1 block; parental CHO-K1, FluxOR thallium flux fluorescence ratio; hits give low values; zero means no signal rise above baseline; fluorescence ratio (Tl flux) at 10 µM; 1,600 compounds, 21% hits; AID 588366;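 active means mean of duplicate thallium-flux fluorescence ratios in parental host cells more than 5 SD below the buffer control mean, cut at about 0.38 in these data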;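 further: ratio is peak minus minimum fluorescence divided by baseline fluorescence; actives read low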
KCNQ1 APC inh – human KCNQ1 inhibition validated by electrophysiology; AID 624120; 490 compounds, 20% hits; calls only at 10 µM; KCNQ1-CHO cells, automated patch clamp current; shares compounds with KCNQ1 block;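 active means KCNQ1 current drop exceeding 3 SD of negative control wells, seen in both duplicate runs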;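 further: steady state current during a 2 s step from -80 to +40 mV; negative values mean current inhibition and positive values mean potentiation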
KCNQ2 inh – selectivity of KCNQ1 inhibitors: inhibition of rat KCNQ2 channel | shares compounds with KCNQ1 block | inhibition, % at 10 µM | 1,600 compounds, 71% hits | KCNQ2 cells, FluxOR thallium flux fluorescence;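 active means mean percent inhibition of the KCNQ2 thallium signal more than 5 SD above the buffer-only control wells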;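 further: KCNQ2 expressed in CHO cells; 0% = buffer control wells and 100% = XE-991 inhibitor control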
Target sequence (O88943 whole entry, looked up): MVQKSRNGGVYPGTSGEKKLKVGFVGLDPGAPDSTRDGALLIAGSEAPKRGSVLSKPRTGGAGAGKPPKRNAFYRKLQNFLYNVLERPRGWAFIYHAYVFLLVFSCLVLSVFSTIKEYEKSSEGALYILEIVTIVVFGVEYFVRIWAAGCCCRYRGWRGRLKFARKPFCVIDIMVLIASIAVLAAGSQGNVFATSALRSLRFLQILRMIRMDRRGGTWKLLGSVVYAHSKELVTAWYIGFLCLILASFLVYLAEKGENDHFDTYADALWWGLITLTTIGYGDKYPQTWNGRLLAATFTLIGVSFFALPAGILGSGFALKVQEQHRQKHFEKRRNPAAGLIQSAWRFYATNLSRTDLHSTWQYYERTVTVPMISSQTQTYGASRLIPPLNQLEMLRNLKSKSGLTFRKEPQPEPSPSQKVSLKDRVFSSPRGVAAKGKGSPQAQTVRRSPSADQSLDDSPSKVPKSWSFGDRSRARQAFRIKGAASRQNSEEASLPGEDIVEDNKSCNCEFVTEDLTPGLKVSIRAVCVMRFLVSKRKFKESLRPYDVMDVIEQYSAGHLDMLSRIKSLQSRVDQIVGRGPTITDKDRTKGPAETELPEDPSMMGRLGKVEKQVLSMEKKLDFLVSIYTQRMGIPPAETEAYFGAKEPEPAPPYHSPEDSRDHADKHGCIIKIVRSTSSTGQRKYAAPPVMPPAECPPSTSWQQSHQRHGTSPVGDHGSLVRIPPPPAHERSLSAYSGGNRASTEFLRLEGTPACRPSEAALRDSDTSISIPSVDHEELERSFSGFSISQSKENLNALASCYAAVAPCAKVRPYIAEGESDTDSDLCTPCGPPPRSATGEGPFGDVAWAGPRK
KCNQ1 KCNE1 spec – KCNQ1 inhibitor that also blocks human KCNQ1/KCNE1 channel; shares compounds with KCNQ1 block; KCNQ1/KCNE1 cells, FluxOR thallium flux fluorescence; inhibition, % at 10 µM; 1,600 compounds, 77% hits; AID 652147;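 active means mean percent inhibition of duplicate wells above the buffer-only control mean plus 3 SD of those controls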;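 further: 0% = buffer only wells and 100% = XE-991 inhibitor control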
KCNK9 block conf – confirmation of human KCNK9 potassium channel inhibitors | shares compounds with KCNK9 inh | HEK293 KCNK9 cells, FluxOR thallium flux fluorescence | inhibition, % at 10 µM | 4,900 compounds, 43% hits | AID 492992;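 active means thallium signal inhibited by more than 5 SD of the compound-free buffer control wells, on both duplicate plates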;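 further: 0% = assay buffer control wells without compound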
Kir2-1 spec – mouse Kir2.1 off-target activity of KCNK9 modulators | shares compounds with KCNK9 inh | Kir2.1 cells, FluxOR thallium flux fluorescence | inhibition, % at 10 µM | 4,900 compounds, 4% hits | AID 492993;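 active means thallium signal drop more than 5 SD beyond the mean of the no-compound control wells, seen in both duplicate plates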;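 further: signal is fluorescence rise after thallium addition divided by baseline fluorescence; plate controls were assay buffer only for no effect and full block by chlorpromazine control for full effect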
HEK293 Tl ctr – second counter-screen for KCNK9 modulators: effect in non-induced cells. non-induced KCNK9-HEK293, FluxOR thallium flux. shares compounds with KCNK9 inh. 4,900 compounds, 40% hits. inhibition, % at 10 µM;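 active means thallium signal drop beyond 5 SD of the untreated control mean, on both duplicate plates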;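 further: plate controls were buffer only IC0 wells for no effect and SID17386958 at its maximal inhibitory level for full effect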
An asterisk follows results filed as active; i = inactive; . = no result shown; + = active, no number.

SMILES	KCNK3 block	KCNK9 inh	Kir21 inh	KCNQ1 block	KCNQ1 pot	hERG rescue	KCNQ1 block val	CHO KCNQ1 ctr	KCNQ2 inh	KCNQ1 KCNE1 spec	KCNK9 block conf	Kir2-1 spec	HEK293 Tl ctr	others
CCN(Cc1ccccc1)C(c1ccc(C)cc1)c1nnnn1C(C)(C)CC (stereo not given)	i	-13*	0.01	8*	i	-10	112*	0.41	112%*	86%*	58%*	i	50%*	KCNQ1 APC inh=i
O=C(Nc1ccc(Oc2cccc3ccccc23)cc1)c1ccco1	i	-14*	1.4	11*	i	-12	160*	0.29*	i	+	54%*	i	31%*
Cc1cccc(-c2c3c(=O)n(C)c(=O)n(C)c3cn2-c2ccc(O)cc2)c1	i	i	0.09	6*	i	-15	76*	0.49	i	96%*	.	.	.
CN(C)CCN(Cc1ccccc1)c1ccnc(N(C)C)c1C#N	i	i	-2.8	i	i	-11	.	.	.	.	.	.	.
C=CCSc1nc2sc3c(c2c(=O)n1CC)CCc1ccccc1-3	i	i	-0.7	i	i	0	.	.	.	.	i	i	i
CC(C)(C)c1nc(SCC(=O)c2ccccc2)c2ccccc2n1	i	-9*	-0.33	9*	i	-19	84*	0.68	i	58%*	46%*	51%*	47%*
COc1ccc(-c2nnc(-c3ccc(C)cc3)o2)cc1	i	i	-0.69	i	i	-2	.	.	.	.	.	.	.
CCOC(=O)C1=C(COC(=O)COc2ccc(C(=O)CC)cc2)NC(=O)NC1C (stereo not given)	i	i	-0.26	i	i	-22	.	.	.	.	.	.	.
Cc1cccc(NS(=O)(=O)c2ccc(C3CCCCC3)cc2)c1	i	i	0.01	7*	i	-8	0	0.61	i	i	.	.	.
S=c1[nH]c(-c2ccccc2)cn1/N=C/c1ccccc1Br	i	i	-0.54	i	i	3	.	.	.	.	.	.	.
CN(CC(=O)Nc1ccccc1Br)C(=O)CNC(=O)c1ccco1	i	i	-0.57	i	i	-11	.	.	.	.	.	.	.
S=C(Nc1ccc(Cc2ccncc2)cc1)Nc1cccc(Cl)c1	i	i	0.39	8*	i	-10	68*	0.51	86%*	37%*	i	i	i
CCOC(=O)c1oc2ccc(S(=O)(=O)n3nc(-c4cc(OC)c(OC)c(OC)c4)cc3N)cc2c1C	i	i	-0.82	7*	i	-36	62*	0.42	71%*	110%*	.	.	.
CC(Cc1cccs1)NC(=S)Nc1ccc(Cl)cc1 (stereo not given)	i	-10*	-4.2*	8*	i	-21	50*	0.49	67%*	66%*	38%*	i	i
c1ccc2c(c1)OCC(CNc1ncnc3sccc13)O2 (stereo not given)	i	i	-0.92	12*	i	-18	106*	0.42	97%*	104%*	.	.	.
O=C(NCC1CCCO1)C1CCCN(S(=O)(=O)c2ccc(Cl)cc2)C1 (stereo not given)	i	i	-0.13	i	i	-6	.	.	.	.	.	.	.
COc1ccc2c(c1)-c1nc(NC(=O)c3cccs3)sc1CC2	i	-16*	0.7	7*	i	-11	108*	0.39	100%*	190%*	75%*	i	35%*	KCNQ1 APC inh=i
CCOC(=O)c1ccccc1NC(=O)C1CCN(c2ncnc3sc(C)c(C)c23)CC1	-8.9*	i	-0.02	10*	i	-11	89*	0.41	132%*	130%*	i	i	32%*	KCNQ1 APC inh=i
COc1ccc(C(C)=O)cc1CSc1nncn1-c1ccccc1	i	i	-1.1	i	i	-8	.	.	.	.	.	.	.
Cc1cccc(NC(=O)C2CCN(S(=O)(=O)c3c(C)c(C)cc(C)c3C)CC2)n1	i	i	0.93	6*	i	-22	78*	0.4	77%*	177%*	.	.	.
O=Nc1[nH]c(=O)c(/C=C(\O)c2ccccc2)nc1NO	i	i	-1.8	i	i	-11	.	.	.	.	.	.	.
COc1ccc(-c2cc(C(=O)N3CCN(c4cccc(C)c4C)CC3)c3ccccc3n2)cc1OC	i	i	-0.68	8*	i	-29	60*	0.45	108%*	96%*	.	.	.
Clc1cccc(-c2cc3nc4c(c(N5CCN(c6cnccn6)CC5)n3n2)CCCC4)c1	-8.8*	-13*	1.9	8*	i	-18	100*	0.39	119%*	162%*	46%*	i	36%*	KCNQ1 APC inh=i
CC(CCc1ccccc1)NC(=O)c1ccc(NC(=O)c2ccccc2)cc1 (stereo not given)	i	i	1.3	7*	i	-8	67*	0.52	i	66%*	.	.	.
CCCN(CC(=O)Nc1cc(Cl)cc(Cl)c1)CC(=O)Nc1ccc(F)c(F)c1F	i	-13*	2.5	6*	i	-10	132*	0.33*	119%*	159%*	55%*	i	46%*
COc1ccc(-c2csc(N(CC3CCCO3)C(=O)c3ccc(C)cc3)n2)cc1 (stereo not given)	i	i	-0.95	i	i	-11	.	.	.	.	.	.	.
CC1(C)Cc2c(cnn2-c2ccccc2)C(NC(=O)c2ccoc2)C1 (stereo not given)	i	i	-1.5	i	i	-11	.	.	.	.	.	.	.
CCCOC(=O)C(C)n1c(-c2ccccc2)nc2ccccc2c1=O (stereo not given)	i	-11*	-1.6	7*	i	-9	0	0.48	i	58%*	51%*	i	36%*
